Counter-ions that a name gives are not always drawn.
How the values were obtained:
MCF-7 cells = test: Live and dead assay by flow cytometry; type: cell-based, human; conditions: 15 nM, positive control, PI staining
In short: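 MCF-7 cells (0.8 × 10^6) were exposed to vehicle, 3 or 6 μM test compound, or 15 nM vinblastine (positive control) for 48 h. Cells were stained with propidium iodide and live and dead percentages were counted by flow cytometry. Values are mean ± SD of three experiments.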

[1] = cited from earlier work

Compound	dead % (MCF-7 cells) [%]	live % (MCF-7 cells) [%]	Solubility in water [1]
CC[C@]1(O)C[C@@H]2CN(CCc3c([nH]c4ccccc34)[C@@](C(=O)OC)(c3cc4c(cc3OC)N(C)[C@H]3[C@@](O)(C(=O)OC)[C@H](OC(C)=O)[C@]5(CC)C=CCN6CC[C@]43[C@@H]65)C2)C1 [Vinblastine, Vinblastine sulfate]	83 ± 6	18 ± 6	
COc1ccc(/C=C\c2cc(OC)c(OC)c(OC)c2)cc1O [CA-4, combretastatin A-4]			poorly soluble in water
